In ChEMBL document CHEMBL1153453, “Schiff bases of 3-formylchromone as thymidine phosphorylase inhibitors” (Bioorg Med Chem, 2009) one finds IC50 data, which are given here for 17 compounds.

Chain of Thymidine phosphorylase (P07650 whole entry): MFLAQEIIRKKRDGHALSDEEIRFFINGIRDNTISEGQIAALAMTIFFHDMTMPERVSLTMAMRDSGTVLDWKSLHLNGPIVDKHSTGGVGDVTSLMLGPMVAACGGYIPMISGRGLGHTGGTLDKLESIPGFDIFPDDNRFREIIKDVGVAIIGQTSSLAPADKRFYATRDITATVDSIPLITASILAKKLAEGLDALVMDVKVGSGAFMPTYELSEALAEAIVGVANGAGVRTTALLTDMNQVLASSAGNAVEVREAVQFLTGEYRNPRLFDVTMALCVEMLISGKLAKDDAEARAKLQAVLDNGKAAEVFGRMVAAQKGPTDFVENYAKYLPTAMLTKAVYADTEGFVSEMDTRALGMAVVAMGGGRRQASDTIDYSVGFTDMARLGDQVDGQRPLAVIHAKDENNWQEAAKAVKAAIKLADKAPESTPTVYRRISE

The first assay concerns the target Thymidine phosphorylase (Escherichia coli K-12, UniProt P07650). In words: Inhibition of Escherichia coli thymidine phosphorylase.
Conditions: not given; call rule not given here
In short, it runs like this: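 E. coli thymidine phosphorylase, 0.05 or 0.002 U, in potassium phosphate buffer pH 7.4, preincubated with test compound 10 min at 25 °C. A 290 nm pre-read was then taken, substrate added (1.5 mM stock), and absorbance at 290 nm read after 10, 20 and 30 min. Increasing compound concentrations were tested in triplicate. IC50 was calculated from the inhibition data.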
Regarding `O=c1c(/C=N/c2ccncc2)coc2ccccc12`, the IC50 (as a rule, the concentration at which inhibition is half-maximal) is “Not Active”.

`COc1cc([N+](=O)[O-])ccc1/N=C/c1coc2ccccc2c1=O`: the IC50 result is “Not Active”.

As for `Cc1ccc(/N=C/c2coc3ccccc3c2=O)cc1`, the IC50 result is given as “Not Active”.

As to `Cc1cccc(C)c1/N=C/c1coc2ccccc2c1=O`, the 50% inhibitory concentration (IC50) result is reported as “Not Active”.

For the compound `CC(C)(C)NC(NC(C)(C)C)c1coc2ccccc2c1=O`, the IC50 entry was “Not Active”.

Consider `COc1cccc(/N=C/c2coc3ccccc3c2=O)c1`, for which the IC50 entry was “Not Active”.

In the case of `O=c1c(/C=N/c2cccnc2)coc2ccccc12`, the half-inhibitory concentration (IC50) result is recorded as “Not Active”.

For `O=C(O)c1ccccc1/N=C/c1coc2ccccc2c1=O`, the IC50 entry was “Not Active”.

The same assay, now with this note: read-out: IC50.
As for `CCC(=O)N/N=C/c1coc2ccccc2c1=O`, the IC50 was found to be 146 µM.

With `O=c1c(/C=N/c2ncccc2O)coc2ccccc12`, the IC50 worked out at 340 µM.

As for `O=c1c(/C=N/C(CO)Cc2ccccc2)coc2ccccc12` (configuration not stated), the IC50 amounted to 473 µM.

Turning to `Cc1cccc([N+](=O)[O-])c1/N=C/c1coc2ccccc2c1=O`, the IC50 worked out at 480 µM.

With `O=c1c(/C=N/CC/N=C/c2coc3ccccc3c2=O)coc2ccccc12`, the IC50 turned out to be 150 µM.

Consider `O=c1c(/C=N/c2ccc(Cl)cc2Cl)coc2ccccc12`, for which the IC50 was found to be 40.3 µM.

Regarding `O=C(c1ccccc1)c1cc(Cl)ccc1/N=C/c1coc2ccccc2c1=O`, the IC50 was 75.9 µM.

`COc1cc(/N=C/c2coc3ccccc3c2=O)ccc1C`: the IC50 is 19.8 µM.

With `Cc1cccc(/N=C/c2coc3ccccc3c2=O)c1`, the half-inhibitory concentration (IC50) stood at 67.3 µM.
